We go through one compound from ChEMBL document CHEMBL3997769, “Discovery and preclinical evaluation of 7-benzyl-N-(substituted)-pyrrolo[3,2-d]pyrimidin-4-amines as single agents with microtubule targeting effects along with triple-acting angiokinase inhibition as antitumor agents” (Bioorg Med Chem, 2017).

A word on the GI50: it is the concentration that inhibits growth by half. One may read the IC50 as the concentration that inhibits the measured activity by half. Low readings indicate greater potency, high ones weaker potency. As usually defined, the inhibition is the change of the read-out against control, counted positive when it falls. Read a high inhibition as strong suppression.

For one series, the system named is HCC 2998. In words: Growth inhibition of human HCC2998 cells incubated for 48 hrs by sulforhodamine B assay. It counts as functional. The conditions noted are these: HCC 2998, 48 h. For orientation: In SRB staining, fixed cells bind dye roughly in proportion to their protein.
For the next series, the system named is SK-OV-3. In words: Growth inhibition of human SKOV3 cells incubated for 48 hrs by sulforhodamine B assay. It is filed as functional. As to conditions: SK-OV-3, 48 h.
For another series, the system named is UO-31. In words: Growth inhibition of human UO31 cells incubated for 48 hrs by sulforhodamine B assay. It counts as functional. The conditions noted are these: UO-31, 48 h.
The test system of another series is OVCAR-8. In words: Growth inhibition of human OVCAR8 cells incubated for 48 hrs by sulforhodamine B assay. It is filed as functional. The conditions noted are these: OVCAR-8, 48 h.
The nature of series [1]: Inhibition of bovine brain tubulin assembly preincubated for 15 mins followed by GTP addition measured for 20 mins by spectrophotometric method. The arrangement: species or system Bos taurus.
The subject of another series is M14. In words: Growth inhibition of human M14 cells incubated for 48 hrs by sulforhodamine B assay. It is filed as functional. As to conditions: M14, 48 h.
For a further series, the species on record is Bos taurus. In words: Displacement of [3H]colchicine from bovine brain tubulin at 5 uM measured after 10 mins by liquid scintillation counting method relative to control. (In a radioligand displacement assay an active substance lowers the binding of a labelled ligand.)
The subject of series [2] is 4T1. In words: Antitumor activity against luciferase/GFP-tagged mouse 4T1 cells implanted in Balb/cJ mouse assessed as reduction in lung metastasis at 50 mg/kg, ip administered three times weekly by fluorescence microscopic method. It counts as functional, organism-based. In a few lines:
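Orthotopic 4T1-Luc2-GFP allograft in the mammary fat pad of female BALB/cJ mice; IP treatment in 5% Pharmasolve/5% Solutol HS in saline began one week after implantation. At study end, lungs were excised from mice euthanized under isoflurane and imaged with a GFP-filter fluorescence dissecting microscope; GFP-positive metastases per lung counted. n = 9-10.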

A further series deals with MCF7. In words: Growth inhibition of human MCF7 cells incubated for 48 hrs by sulforhodamine B assay. It is filed as functional. The conditions noted are these: MCF7, 48 h.
The next series concerns HOP-62. In words: Growth inhibition of human HOP62 cells incubated for 48 hrs by sulforhodamine B assay. The conditions noted are these: HOP-62, 48 h. It is filed as functional.
The next series deals with A498. In words: Growth inhibition of human A498 cells incubated for 48 hrs by sulforhodamine B assay. The conditions noted are these: A498, 48 h. It counts as functional.
The subject of the next series is COLO 205. In words: Growth inhibition of human COLO205 cells incubated for 48 hrs by sulforhodamine B assay. It is filed as functional. As to conditions: COLO 205, 48 h.
A short description of series [3]: Solubility of the compound in water. It is filed as physicochemical. As to conditions: buffer.
Another series has as its system HeLa. In words: Growth inhibition of human HeLa cells measured after 96 hrs by sulforhodamine B assay. It counts as functional, cell-based. In short, it runs like this:
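Exposed 96 h to varying compound concentrations in 0.5% DMSO. Cell protein measured by sulforhodamine B; IC50 = concentration halving the increase in cell protein versus untreated cultures.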

For a further series, the system named is SN12C. In words: Growth inhibition of human SN12C cells incubated for 48 hrs by sulforhodamine B assay. It is filed as functional.
For another series, the system named is Mus musculus. In words: Toxicity in Balb/cJ mouse implanted with luciferase/GFP-tagged mouse 4T1 cells assessed as body weight change at 50 mg/kg, ip administered three times weekly measured at day 40 post dose. It counts as organism-based. As to conditions: in vivo.
The next series has as its system SF-539. In words: Growth inhibition of human SF539 cells incubated for 48 hrs by sulforhodamine B assay. It counts as functional. The conditions noted are these: SF-539, 48 h.
Series [4] concerns 4T1. In words: Antitumor activity against luciferase/GFP-tagged mouse 4T1 cells implanted in Balb/CJ mouse assessed as reduction in primary tumor growth at 50 mg/kg, ip administered three times in a week. It counts as functional, organism-based.
In another series the test system is NCI-H522. In words: Growth inhibition of human NCI-H522 cells incubated for 48 hrs by sulforhodamine B assay. The conditions noted are these: NCI-H522, 48 h. It is filed as functional.
For another series, the system named is MDA-MB-231. In words: Growth inhibition of human MDA-MB-231 cells incubated for 48 hrs by sulforhodamine B assay. It counts as functional. The conditions noted are these: MDA-MB-231, 48 h.
For another series, the system named is SK-MEL-2. In words: Growth inhibition of human SK-MEL-2 cells incubated for 48 hrs by sulforhodamine B assay. It is filed as functional. As to conditions: SK-MEL-2, 48 h.

The source made the active and inactive calls. No cut-off for these calls is given here.

Take `COc1ccc(N(C)c2nc(C)nc3c(Cc4ccccc4)cn(C)c23)cc1.Cl`: the concentration for 50% growth inhibition (GI50) in the series on HCC 2998 was 71.1 nM; in the series on SK-OV-3, 45.4 nM; in the series with UO-31 it was 209 nM; with OVCAR-8, 49.1 nM; with M14, 29.5 nM; with MCF7, 33.3 nM. Moreover, the concentration for 50% growth inhibition (GI50) in the series on HOP-62 turned out to be 47.8 nM; with A498, 20.2 nM; in the series with COLO 205, 26.3 nM; with SN12C it was 88.7 nM; in the series with SF-539 it was 25.4 nM; in the series on NCI-H522, 23.9 nM. In addition, the concentration for 50% growth inhibition (GI50) in the series on MDA-MB-231 came to 63.7 nM; in the series on SK-MEL-2, 28.6 nM. Further, the IC50 in series [1] was 480 nM; with HeLa, 14 nM. This compound also had an inhibition in the series listed under Bos taurus of 92%. For the same compound, the result with 4T1 [2] and in the series with 4T1 [4] was Active. For the same compound, in series [3], the solubility entry is “Soluble”. For the same compound, the Activity entry with Mus musculus is listed as “Non-Toxic”.
